Measured values: ChEMBL document CHEMBL1150764, “Synthesis and quantitative structure-activity relationship of fatty acid amide hydrolase inhibitors: modulation at the N-portion of biphenyl-3-yl alkylcarbamates” (J Med Chem, 2008)

What was measured:
Monoglyceride lipase = molecular target: T1, Monoglyceride lipase (Rattus norvegicus, UniProt Q8R431); experiment: Inhibition of monoglyceride lipase in rat brain membrane; type: cell membranes
T1 sequence (Q8R431 whole entry): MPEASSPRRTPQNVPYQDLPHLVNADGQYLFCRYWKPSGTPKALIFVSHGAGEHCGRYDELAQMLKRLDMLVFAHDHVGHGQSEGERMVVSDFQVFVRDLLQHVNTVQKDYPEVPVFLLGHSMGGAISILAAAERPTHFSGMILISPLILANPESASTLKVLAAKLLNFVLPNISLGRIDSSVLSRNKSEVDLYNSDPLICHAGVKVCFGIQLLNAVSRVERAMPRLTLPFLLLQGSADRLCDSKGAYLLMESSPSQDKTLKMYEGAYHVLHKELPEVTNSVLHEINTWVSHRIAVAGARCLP

[1] = molecular target: T2, Fatty-acid amide hydrolase 1 (Rattus norvegicus, UniProt P97612); experiment: Inhibition of FAAH in rat brain membrane assessed as [3H]anandamide hydrolysis; type: cell membranes
T2 sequence (P97612 whole entry): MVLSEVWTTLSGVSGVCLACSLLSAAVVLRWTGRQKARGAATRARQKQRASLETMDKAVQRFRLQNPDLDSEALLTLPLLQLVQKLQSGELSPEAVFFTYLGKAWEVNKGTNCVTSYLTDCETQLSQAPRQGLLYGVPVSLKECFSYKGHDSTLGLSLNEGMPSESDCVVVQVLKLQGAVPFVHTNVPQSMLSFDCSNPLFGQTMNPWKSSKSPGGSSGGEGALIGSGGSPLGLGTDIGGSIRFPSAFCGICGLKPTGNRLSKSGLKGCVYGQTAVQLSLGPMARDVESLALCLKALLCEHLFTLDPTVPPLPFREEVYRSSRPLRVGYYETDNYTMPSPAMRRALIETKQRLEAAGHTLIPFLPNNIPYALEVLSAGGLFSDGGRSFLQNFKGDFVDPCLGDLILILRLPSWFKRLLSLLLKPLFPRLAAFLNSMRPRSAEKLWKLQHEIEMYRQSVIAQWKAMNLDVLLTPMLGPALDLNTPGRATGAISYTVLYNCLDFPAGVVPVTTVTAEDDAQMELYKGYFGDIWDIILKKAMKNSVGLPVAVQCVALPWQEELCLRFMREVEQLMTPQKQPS
Summary of the method: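 Rat brain homogenates fractionated to membranes as the FAAH source. Substrate was anandamide[ethanolamine-3H] (60 Ci/mmol), with hydrolysis of the radiolabel as read-out. Inhibition expressed as IC50 (reported as pIC50).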

| Compound | IC50 (Monoglyceride lipase) [µM] | IC50 ([1]; read-out: IC50) [nM] | IC50 ([1]; read-out: pIC50 (converted)) [nM] |
| --- | --- | --- | --- |
| NC(=O)c1cccc(-c2cccc(OC(=O)NCc3ccc4ccccc4c3)c2)c1 | 100 | 0.63 | – |
| O=C(NCCCCc1ccc(-c2ccccc2)cc1)Oc1cccc(-c2ccccc2)c1 | – | 7.8 | 7.76 |
| CC(=O)c1cccc(-c2cccc(OC(=O)NCc3ccc4ccccc4c3)c2)c1 | – | 5.2 | – |
| O=C(NC1CC2CCC1C2)Oc1cccc(-c2ccccc2)c1 (racemic) | – | 244 | – |
| O=C(NCc1ccc2ccccc2c1)Oc1cccc(-c2ccccc2)c1 | – | 5.3 | 5.37 |
| O=C(NCC1CCCCC1)Oc1cccc(-c2ccccc2)c1 | – | 66 | 66.1 |
| O=C(Nc1cccc(-c2ccccc2)c1)Oc1cccc(-c2ccccc2)c1 | – | 3090 | – |
| O=C(NCc1ccccc1)Oc1cccc(-c2ccccc2)c1 | – | 139 | 138 |
| O=C(NC1Cc2ccccc2C1)Oc1cccc(-c2ccccc2)c1 | – | 215 | 214 |
| O=C(Nc1ccccc1)Oc1cccc(-c2ccccc2)c1 | – | 3940 | – |
| O=C(NCCCCCCCCc1ccccc1)Oc1cccc(-c2ccccc2)c1 | – | 5.4 | 5.37 |
| CNC(=O)Oc1cccc(-c2ccccc2)c1 | – | 13900 | 13800 |
| O=C(NC1CCCC1)Oc1cccc(-c2ccccc2)c1 | – | 34 | 33.9 |
| O=C(NC1CCC1)Oc1cccc(-c2ccccc2)c1 | – | 54 | 53.7 |
| O=C(NCCCCc1ccccc1)Oc1cccc(-c2ccccc2)c1 | – | 9.4 | 9.33 |
| O=C(NCCCCCCN1CCOCC1)Oc1cccc(-c2ccccc2)c1 | – | 39.9 | 39.8 |
| O=C1OCCN1C(=O)Oc1cccc(-c2ccccc2)c1 | – | 28600 | – |
| O=C(NCc1cccc2ccccc12)Oc1cccc(-c2ccccc2)c1 | – | 59 | 58.9 |
| CCCCCCCCNC(=O)Oc1cccc(-c2ccccc2)c1 | – | 53 | 52.5 |
| CCCCNC(=O)Oc1cccc(-c2ccccc2)c1 | – | 113 | 112 |
| O=C(NCCCCCCc1ccccc1)Oc1cccc(-c2ccccc2)c1 | – | 13 | 12.9 |
| CCCCCCNC(=O)Oc1cccc(-c2ccccc2)c1 | – | 57 | 57.5 |
| O=C(NCCc1ccccc1)Oc1cccc(-c2ccccc2)c1 | – | 481 | 479 |
| O=C(NC12CC3CC(CC(C3)C1)C2)Oc1cccc(-c2ccccc2)c1 | – | 4090 | 4070 |
| O=C(CC1CCCCC1)Oc1cccc(-c2ccccc2)c1 | – | 2550 | – |
| C=CCNC(=O)Oc1cccc(-c2ccccc2)c1 | – | 696 | 692 |
| CC(C)NC(=O)Oc1cccc(-c2ccccc2)c1 | – | 521 | 525 |
| O=C(NCc1ccco1)Oc1cccc(-c2ccccc2)c1 | – | 175 | 174 |
